NSD2 HMT inh: inhibitors of human histone methyltransferase NSD2; O96028; NSD2 peptide methylation, AlphaScreen, 120 min; inhibition, % at 12.5 µM; actives 0.54% (n = 310,000); AID 743445; in the data active = inhibition above about 50%
UHRF1 binding: UHRF1 methyl-DNA binding inhibition. UHRF1 binding to methylated oligo, TR-FRET. inhibition, % at 4.4 µM. Q96T88. actives 0.75% (n = 370,000); in the data active = inhibition above about 21%;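 note: UHRF1 SRA domain binding a hemimethylated CpG hairpin DNA probe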
LEDGF integ inh: blocks HIV-1 LEDGF/p75-dependent DNA integration | inhibition, % at 3.7 µM | TR-FRET IN-LEDGF/p75 DNA integration, Eu/Cy5 | actives 0.64% (n = 370,000);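 active = inhibition above the screen-wide mean plus 3 SD, cut at about 13% in these data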;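 note: signal is the Cy5 over europium emission ratio at 671 and 618 nm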
Casp6 inh: inhibitors of human caspase-6; P55212; purified caspase-6, Z-VEID-R110 cleavage fluorescence; inhibition, % at 12.5 µM; actives 0.53% (n = 350,000); AID 686996;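 active = mean inhibition across replicates at least about 35%, with every replicate also reaching that limit, limit read from the data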
TDP2 inh: TDP2 (human) inhibition, absorbance primary screen | inhibition, % at 12.8 µM | AID 720702 | actives 0.34% (n = 370,000) | O95551 | recombinant TDP2, T5PNP hydrolysis, p-nitrophenol absorbance 415 nm;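 active = inhibition above the mean of all tested compounds plus 3 SD, set per campaign, cut at about 25% in these data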
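Read-out basis: percent inhibition. System: recombinant human TDP2. Buffer or medium: Mg2+-containing Tris-HCl buffer, pH 7.5. Repeats: single replicate. Timing: reaction 2 h, 37 °C. Benchmarks: high control without enzyme, low control DMSO plus TDP2. Probe or stimulus: 5 mM T5PNP. Doses: 12.8 µM only. Measured by: epi absorbance of p-nitrophenol freed from T5PNP by hydrolysis.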
MBD2 inh: inhibitors of human MBD2 binding to methylated oligonucleotide | Q9UBB5 | TR-FRET | inhibition, % at 4.4 µM | actives 0.31% (n = 370,000); in the data active = inhibition above about 13%
Numbers stand for hits; - = inactive; . = no result shown. The list is not random: actives were taken first. Their share in the collection is about 1.8%.

SMILES	NSD2 HMT inh	UHRF1 binding	LEDGF integ inh	Casp6 inh	TDP2 inh	MBD2 inh
CC(C)CCn1c(SCC(=O)Nc2ccccc2C(F)(F)F)nc2nccnc2c1=O	-	22.3	-	-	-	-
COCCCNC(=S)N1CCN(c2nc(-c3ccc(F)cc3)cs2)CC1	-	64.6	-	-	-	-
COc1ccc(-c2cnc3c(c2)C(=O)N([C@@H](C)CO)C[C@@H](C)[C@@H](CN(C)C(=O)Cc2ccccn2)O3)cc1	.	.	.	-	.	.
O=C(Nc1sc2c(c1C(=O)O)CCC2)C(=O)N1CCOCC1	-	-	-	37	-	-
CO[C@H]1CN(C)C(=O)c2cc(NC(C)=O)ccc2OC[C@@H](C)N(CCc2ccccc2)C[C@H]1C	.	.	.	-	.	.
O=C(N[C@@H]1CC[C@H](CCNS(=O)(=O)c2ccccc2Cl)O[C@H]1CO)c1ccc(F)cc1	.	.	.	-	.	.
O=C(NC1CCCCC1)C(c1ccnc2ccccc12)N1CCc2ccccc2C1 (centres undefined)	.	-	-	76	-	-
CC(C)NC(=O)N1CCCCN2[C@H](CO)[C@H](c3ccc(C#Cc4ccccc4)cc3)[C@@H]2C1	.	.	.	-	.	.
COc1cccc(NC(=O)C[C@H]2CC[C@@H]3[C@@H](COc4ccc(NC(C)=O)cc4C(=O)N3C)O2)c1	.	.	.	-	.	.
O=C(C[C@@H]1CC[C@H]2[C@@H](COC[C@H](O)CN2C(=O)Nc2ccc(Cl)c(Cl)c2)O1)NCc1ccc(F)cc1	.	.	.	-	.	.
CCc1ccc(NC(=O)c2cccc(NC3=NC4CS(=O)(=O)CC4S3)c2)cc1 (centres undefined)	.	26.6	-	-	-	-
O=C(C[C@@H]1C[C@@H]2c3cc(NC(=O)Nc4ccc(C(F)(F)F)cc4)ccc3O[C@@H]2[C@@H](CO)O1)NCc1cc(F)ccc1F	.	.	.	-	.	.
COc1ccc(N2CC(C(=O)Nc3ncccc3C)CC2=O)cc1 (centres undefined)	-	27	-	.	-	-
O=C(Nc1ccc(F)c(Cl)c1)c1cc(C2CCCN(S(=O)(=O)c3cccc4cccnc34)C2)on1 (centres undefined)	-	-	-	36.4	-	-
CC1(C)Cc2ccccc2C(Nn2cnnc2)=N1	-	-	-	-	-	-
CCN(CC)C(=O)c1cccc(-c2csc(C(O)c3ccccc3)n2)c1 (centres undefined)	-	22.0	-	-	-	-
O=C(c1ccccc1Br)N1CCN(c2ncccn2)CC1	-	-	-	-	-	-
NC(=O)/C(=C/c1ccco1)C(N)=S	-	-	-	35	-	-
CCCCOc1ccc(N=Cc2ccc[nH]2)cc1	-	-	-	-	-	-
CSCCC(NS(=O)(=O)c1ccccc1F)C(=O)NCC(C)(C)N1CCOCC1 (centres undefined)	-	-	-	54	-	-
CO[C@H]1CN(C)C(=O)c2ccc(NC(C)=O)cc2OC[C@H](C)N(C(=O)c2ccccn2)C[C@H]1C	.	.	.	-	.	.
O=C(CCS(=O)(=O)c1ccc(Br)cc1)N1CCN(c2ccc(Cl)cc2)CC1	-	-	-	.	-	-
O=C(N[C@@H]1C=C[C@H](CC(=O)N2CCCCC2)O[C@H]1CO)c1ccc2c(c1)OCO2	.	.	.	-	.	.
COc1ccc(NC(=O)CN2CCN(c3ccccc3Cl)CC2)cc1	-	-	-	.	-	-
CCOC(=O)CN1C(=O)CCSc2ccc(Cl)cc21	-	35.9	-	-	-	-
SMILES	NSD2 HMT inh	UHRF1 binding	LEDGF integ inh	Casp6 inh	TDP2 inh	MBD2 inh
CC(C)C(=O)Nc1cccc(N2CCN(CCCN3C(=O)C4CCCCN4C3=O)CC2)c1 (centres undefined)	-	23	-	-	-	-
O=C1c2ccccc2C(=O)c2c([N+](=O)[O-])ccc(O)c21	-	-	-	38	-	-
CC(OC(=O)c1cccc(NS(C)(=O)=O)c1)C(=O)Nc1ccc(N2CCOCC2)cc1 (centres undefined)	-	-	-	.	-	-
Cc1ccccc1-c1cnc2c(c1)C(=O)N([C@@H](C)CO)C[C@H](C)[C@H](CN(C)C(=O)c1ccc(F)cc1)O2	.	.	.	-	.	.
C[C@H](CO)N1C[C@H](C)[C@@H](CN(C)S(C)(=O)=O)Oc2ccc(NC(=O)Nc3cccc4ccccc34)cc2CC1=O	.	.	.	-	.	.
O=C(O)c1cccc(-n2cccc2/C=C2/NC(=O)N(Cc3ccccc3F)C2=O)c1	-	-	-	76	-	-
Cc1ccc(CN(Cc2cc3cc4c(cc3[nH]c2=O)OCCO4)Cc2nnnn2Cc2ccco2)cc1	-	-	17	.	-	-
O=C(C1CCCC1)N1CC2(C1)[C@H](c1ccccc1)[C@@H](CO)N2C(=O)NC1CCCC1	.	.	.	-	.	.
CN(C)C(=O)c1cccc(-c2cccc(-c3nc(C(=O)N4CCOCC4)cc4c3[C@@H](CCO)N([S@](=O)C(C)(C)C)C4)c2)c1	.	.	.	-	.	.
CC(=O)Nc1ccc(C(=O)OCC(=O)N2CCCC2=O)cc1	-	-	-	-	-	-
N=C1/C(=C/c2ccco2)C(=O)N=C2SC(CC(=O)N3CCCC3)=NN12	-	-	-	51	-	-
Cc1ccc2cc(CN(Cc3ccc4c(c3)OCO4)Cc3nnnn3Cc3ccco3)c(=O)[nH]c2c1	-	-	-	-	-	-
O=C1CC(Nc2ccc3ccccc3c2)C(=O)N1Cc1ccccc1 (centres undefined)	-	-	-	.	-	-
O=S(=O)(c1ccc2ccccc2c1)N1CCOCC1	-	-	-	-	-	-
CCOC(=O)N1CCC(N2C(=O)c3ccccc3C2Nc2ccc3c(C)cc(=O)oc3c2)CC1 (centres undefined)	.	33.3	-	-	-	-
C[C@H](O)C#Cc1ccc2c(c1)O[C@@H](CN(C)C(=O)CN(C)C)[C@@H](C)CN([C@@H](C)CO)S2(=O)=O	.	.	.	-	.	.
O=C(CC1CC1)N1CC(=O)N2[C@H](C1)[C@@H](c1ccc(C#Cc3ccccc3)cc1)[C@@H]2CO	.	.	.	-	.	.
CN1CCN(C(=O)Cn2ncc3c([nH]c4ccccc43)c2=O)CC1	-	23	-	-	-	-
Cc1noc(C)c1S(=O)(=O)Nc1ccc2c(c1)C(=O)N([C@@H](C)CO)C[C@@H](C)[C@@H](CN(C)C(=O)Nc1ccc(C(F)(F)F)cc1)OCCCC[C@H](C)O2	.	.	.	-	.	.
CCOC(=O)N1CCN(C(=O)CN(C)S(=O)(=O)c2ccc3c(c2)c(=O)n(C)c(=O)n3C)CC1	-	-	-	42.0	-	-
COc1cccc(NC(=O)c2cccnn2)c1	-	-	-	-	-	-
Cc1ccc(-n2c(C)cc(-c3csc(N)n3)c2C)cc1	-	-	-	.	-	-
Cc1noc(C)c1NC(=O)N(C)C[C@H]1Oc2c(NS(C)(=O)=O)cccc2C(=O)N([C@@H](C)CO)C[C@H]1C	.	.	.	-	.	.
O=C(/C=C1\SC(=O)N(CC(=O)Nc2ccc(Cl)cc2)C1=O)Nc1ccc(F)cc1	.	-	-	42.7	-	-

Compound activity from PubChem BioAssay.
